Key:
Assay type in all cases: ADME, organism-based
Mus musculus [1] = assay: The biodistribution time for compound radioactivity after concomitant administration of [131 I ]L-HML-NGA and compound in mice. It is expressed as percent injected dose per liver after 5 minutes; conditions: in vivo
In short: (§1)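 Six-week-old male ddY mice received an intravenous injection of a 1:1 mix of the 131I- and 125I-labelled galactosyl-neoglycoalbumin conjugates, each diluted to 90 µg/mL protein in 0.1 M PBS pH 6.0, at 9 µg radioiodinated NGA per mouse. Groups of five were killed at 5, 15 and 30 min, 1 and 3 h. Organs were excised, weighed and well-counted, giving %ID/organ (blood %ID/g) as mean (SD).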

Mus musculus [2] = assay: The biodistribution time for compound radioactivity after concomitant administration of [131 I ]L-HML-NGA and compound in mice. It is expressed as percent injected dose per liver after 1 hour; conditions: in vivo; in short: as §1
Mus musculus [3] = assay: The biodistribution time for compound radioactivity after concomitant administration of [131 I ]L-HML-NGA and compound in mice. It is expressed as percent injected dose per neck after 5 minutes; conditions: in vivo; in short: as §1
Mus musculus [4] = assay: The biodistribution time for compound radioactivity after concomitant administration of [131 I ]L-HML-NGA and compound in mice. It is expressed as percent injected dose per gram of blood tissue after 5 minutes; conditions: in vivo; in short: as §1
Mus musculus [5] = assay: The biodistribution time for compound radioactivity after concomitant administration of [131 I ]L-HML-NGA and compound in mice. It is expressed as percent injected dose per intestine after 5 minutes; conditions: in vivo; in short: as §1
Mus musculus [6] = assay: The biodistribution time for compound radioactivity after concomitant administration of [[131 I ]L-HML-NGA and compound in mice. It is expressed as percent injected dose per kidney after 15 minutes; conditions: in vivo, 0.25 h; in short: as §1
Mus musculus [7] = assay: The biodistribution time for compound radioactivity after concomitant administration of [131 I ]L-HML-NGA and compound in mice. It is expressed as percent injected dose per gram of blood tissue after 15 minutes; conditions: in vivo, 0.25 h; in short: as §1
[8] = Cumulative radioactivity exerted by compound in the feces at 24 hour postinjection of [131 I ]L-HML-NGA and compound.; conditions: in vivo
In short: (§2)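 Mice received one i.v. co-injection of the dual-isotope NGA mixture, 9 µg of each radioiodinated protein, and were housed in metabolic cages for 24 h. Cumulative urine and feces were collected and counted. Values are % injected dose, mean (SD) of five animals, with a Student's paired t-test between the two co-administered conjugates.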

Mus musculus [9] = assay: The biodistribution time for compound radioactivity after concomitant administration of [131 I ]L-HML-NGA and compound in mice. It is expressed as percent injected dose per stomach after 3 hours; conditions: in vivo; in short: as §1
Mus musculus [10] = assay: The biodistribution time for compound radioactivity after concomitant administration of [131 I ]L-HML-NGA and compound in mice. It is expressed as percent injected dose per stomach after 15 minutes; conditions: in vivo, 0.25 h; in short: as §1
Mus musculus [11] = assay: The biodistribution time for compound radioactivity after concomitant administration of [131 I ]L-HML-NGA and compound in mice. It is expressed as percent injected dose per neck after 1 hour; conditions: in vivo; in short: as §1
[12] = Cumulative radioactivity exerted by compound in the urine at 24 hour postinjection of [131 I ]L-HML-NGA and compound; conditions: in vivo; in short: as §2
Mus musculus [13] = assay: The biodistribution time for compound radioactivity after concomitant administration of [131 I ]L-HML-NGA and compound in mice. It is expressed as percent injected dose per neck after 3 hours; conditions: in vivo; in short: as §1
Mus musculus [14] = assay: The biodistribution time for compound radioactivity after concomitant administration of [131 I ]L-HML-NGA and compound in mice. It is expressed as percent injected dose per stomach after 5 minutes; conditions: in vivo; in short: as §1
Mus musculus [15] = assay: The biodistribution time for compound radioactivity after concomitant administration of [[131 I ]L-HML-NGA and compound in mice. It is expressed as percent injected dose per kidney after 1 hour; conditions: in vivo; in short: as §1
Mus musculus [16] = assay: The biodistribution time for compound radioactivity after concomitant administration of [131 I ]L-HML-NGA and compound in mice. It is expressed as percent injected dose per intestine after 15 minutes; conditions: in vivo, 0.25 h; in short: as §1
Mus musculus [17] = assay: The biodistribution time for compound radioactivity after concomitant administration of [131 I ]L-HML-NGA and compound in mice. It is expressed as percent injected dose per liver after 30 minutes; conditions: in vivo, 0.5 h; in short: as §1
Mus musculus [18] = assay: The biodistribution time for compound radioactivity after concomitant administration of [131 I ]L-HML-NGA and compound in mice. It is expressed as percent injected dose per stomach after 30 minutes; conditions: in vivo, 0.5 h; in short: as §1
Mus musculus [19] = assay: The biodistribution time for compound radioactivity after concomitant administration of [131 I ]L-HML-NGA and compound in mice. It is expressed as percent injected dose per liver after 15 minutes; conditions: in vivo, 0.25 h; in short: as §1
Mus musculus [20] = assay: The biodistribution time for compound radioactivity after concomitant administration of [131 I ]L-HML-NGA and compound in mice. It is expressed as percent injected dose per intestine after 3 hours; conditions: in vivo; in short: as §1
Mus musculus [21] = assay: The biodistribution time for compound radioactivity after concomitant administration of [131 I ]L-HML-NGA and compound in mice. It is expressed as percent injected dose per neck after 30 minutes; conditions: in vivo, 0.5 h; in short: as §1
Mus musculus [22] = assay: The biodistribution time for compound radioactivity after concomitant administration of [131 I ]L-HML-NGA and compound in mice. It is expressed as percent injected dose per neck after 15 minutes; conditions: in vivo, 0.25 h; in short: as §1
Mus musculus [23] = assay: The biodistribution time for compound radioactivity after concomitant administration of [131 I ]L-HML-NGA and compound in mice. It is expressed as percent injected dose per gram of blood tissue after 30 minutes; conditions: in vivo, 0.5 h; in short: as §1
Mus musculus [24] = assay: The biodistribution time for compound radioactivity after concomitant administration of [131 I ]L-HML-NGA and compound in mice. It is expressed as percent injected dose per gram of blood tissue after 3 hours; conditions: in vivo; in short: as §1
Mus musculus [25] = assay: The biodistribution time for compound radioactivity after concomitant administration of [131 I ]L-HML-NGA and compound in mice. It is expressed as percent injected dose per liver after 3 hours; conditions: in vivo; in short: as §1
Mus musculus [26] = assay: The biodistribution time for compound radioactivity after concomitant administration of [131 I ]L-HML-NGA and compound in mice. It is expressed as percent injected dose per intestine after 30 minutes; conditions: in vivo, 0.5 h; in short: as §1
Mus musculus [27] = assay: The biodistribution time for compound radioactivity after concomitant administration of [131 I ]L-HML-NGA and compound in mice. It is expressed as percent injected dose per intestine after 1 hour; conditions: in vivo; in short: as §1
Mus musculus [28] = assay: The biodistribution time for compound radioactivity after concomitant administration of [[131 I ]L-HML-NGA and compound in mice. It is expressed as percent injected dose per kidney after 30 minutes; conditions: in vivo, 0.5 h; in short: as §1
Mus musculus [29] = assay: The biodistribution time for compound radioactivity after concomitant administration of [131 I ]L-HML-NGA and [compound in mice. It is expressed as percent injected dose per stomach after 1 hour; conditions: in vivo; in short: as §1
Mus musculus [30] = assay: The biodistribution time for compound radioactivity after concomitant administration of [[131 I ]L-HML-NGA and compound in mice. It is expressed as percent injected dose per kidney after 5 minutes; conditions: in vivo; in short: as §1
Mus musculus [31] = assay: The biodistribution time for compound radioactivity after concomitant administration of [[131 I ]L-HML-NGA and compound in mice. It is expressed as percent injected dose per kidney after 3 hours; conditions: in vivo; in short: as §1
Mus musculus [32] = assay: The biodistribution time for compound radioactivity after concomitant administration of [131 I ]L-HML-NGA and compound in mice. It is expressed as percent injected dose per gram of blood tissue after 1 hour; conditions: in vivo; in short: as §1
Homo sapiens [33] = species on record: Homo sapiens; assay: The percent protein-bound radioactivity in NGAfractions following incubation of radioiodinated compound in human serum after 24 hours
In short: (§3)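 Conjugates were diluted to 0.5 mg/mL in 0.1 M PBS pH 6.0, and 20 µL was added to 230 µL of freshly prepared human serum. Samples were incubated at 37 °C and taken at 1, 3, 6 or 24 h. Protein-bound fraction (Rf 0) was separated from small metabolites (Rf 0.6-0.9) by paper chromatography in methanol-water 4:1. Protein-bound radioactivity was divided by the initial radiochemical purity. Values are mean (SD).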

Homo sapiens [34] = species on record: Homo sapiens; assay: The percent protein-bound radioactivity in NGAfractions following incubation of radioiodinated compound in human serum after 3 hours; in short: as §3
Homo sapiens [35] = species on record: Homo sapiens; assay: The percent protein-bound radioactivity in NGAfractions following incubation of radioiodinated compound in human serum after 6 hours; conditions: in vitro; in short: as §3
Homo sapiens [36] = species on record: Homo sapiens; assay: The percent protein-bound radioactivity in NGAfractions following incubation of radioiodinated compound in human serum after 1 hour; in short: as §3
Mus musculus [37] = assay: The biodistribution time for compound radioactivity after concomitant administration of [131 I ]L-HML-NGA and compound in mice. It is expressed as percent injected dose per neck. Values are mean(SD) of five animals for each experiment after 3 hours; conditions: in vivo; in short: as §1

Row | SMILES | Radioactivity (Mus musculus [1]) [%] | Radioactivity (Mus musculus [2]) [%] | Radioactivity (Mus musculus [3]) [%] | Radioactivity (Mus musculus [4]) [%] | Radioactivity (Mus musculus [5]) [%] | Radioactivity (Mus musculus [6]) [%] | Radioactivity (Mus musculus [7]) [%] | Radioactivity [8] [%] | Radioactivity (Mus musculus [9]) [%] | Radioactivity (Mus musculus [10]) [%] | Radioactivity (Mus musculus [11]) [%] | Radioactivity [12] [%] | Radioactivity (Mus musculus [14]) [%] | Radioactivity (Mus musculus [15]) [%] | Radioactivity (Mus musculus [16]) [%] | Radioactivity (Mus musculus [17]) [%] | Radioactivity (Mus musculus [18]) [%] | Radioactivity (Mus musculus [19]) [%] | Radioactivity (Mus musculus [20]) [%] | Radioactivity (Mus musculus [21]) [%] | also measured
1 | N[C@@H](CS)C(=O)SC1CC(=O)N(CCCC[C@@H](NC(=O)CNC(=O)c2cccc([125I])c2)C(=O)O)C1=O (some centres undefined) | 93.14 | 12.6 | 0.15 | 1.15 | 1.14 | 2.97 | 1.78 | 40.97 | 1.09 | 0.65 | 0.11 | 39.1 | 0.24 | 0.72 | 5.11 | 27.49 | 2 | 66.9 | 40.82 | 0.18 | Radioactivity (Mus musculus [13]): 0.04%; Radioactivity (Mus musculus [22]): 0.2%; Radioactivity (Mus musculus [23]): 1.11%; Radioactivity (Mus musculus [24]): 0.34%; Radioactivity (Mus musculus [25]): 3.62%; Radioactivity (Mus musculus [26]): 21.6%; Radioactivity (Mus musculus [27]): 34.28%; Radioactivity (Mus musculus [28]): 1.73%; Radioactivity (Mus musculus [29]): 1.4%; Radioactivity (Mus musculus [30]): 1.26%; Radioactivity (Mus musculus [31]): 0.34%; Radioactivity (Mus musculus [32]): 0.54%
2 | N[C@@H](CS)C(=O)SC1CC(=O)N(CCCCCNC(=O)CNC(=O)c2cccc([125I])c2)C1=O (some centres undefined) | 93.75 | 10.12 | 0.06 | 0.76 | 0.71 | 1.62 | 0.68 | 58.83 | 1.48 | 0.46 | 0.04 | 25.5 | 0.24 | 0.77 | 7.17 | 34.19 | 0.54 | 77.12 | 59.36 | 0.07 | Radioactivity (Mus musculus [13]): 0.04%; Radioactivity (Homo sapiens [33]): 97.26%; Radioactivity (Mus musculus [22]): 0.06%; Radioactivity (Homo sapiens [34]): 99.12%; Radioactivity (Mus musculus [23]): 0.64%; Radioactivity (Homo sapiens [35]): 98.56%; Radioactivity (Mus musculus [24]): 0.23%; Radioactivity (Mus musculus [25]): 5.72%; Radioactivity (Mus musculus [26]): 33.84%; Radioactivity (Mus musculus [27]): 55.62%; Radioactivity (Mus musculus [28]): 1.72%; Radioactivity (Homo sapiens [36]): 100.07%; Radioactivity (Mus musculus [29]): 0.61%; Radioactivity (Mus musculus [30]): 0.8%; Radioactivity (Mus musculus [31]): 0.38%; Radioactivity (Mus musculus [32]): 0.32%
3 | N=C(CCCSC1CC(=O)N(CCCC[C@H](NC(=O)CNC(=O)c2cccc([125I])c2)C(=O)O)C1=O)NC(=O)[C@@H](N)CCCCN (some centres undefined) | 93.67 | 5.92 | 0.11 | 1.17 | 0.43 | 4.38 | 2.76 | 4.03 | 0.35 | 0.5 | 0.07 | 78.26 | 0.24 | 1.04 | 2.26 | 18.1 | 0.36 | 55.86 | 4.96 | 0.19 | Radioactivity (Mus musculus [37]): 0.03%; Radioactivity (Homo sapiens [33]): 97.85%; Radioactivity (Mus musculus [22]): 0.25%; Radioactivity (Homo sapiens [34]): 99.4%; Radioactivity (Mus musculus [23]): 1.7%; Radioactivity (Homo sapiens [35]): 99.5%; Radioactivity (Mus musculus [24]): 0.41%; Radioactivity (Mus musculus [25]): 3%; Radioactivity (Mus musculus [26]): 4.79%; Radioactivity (Mus musculus [27]): 5.17%; Radioactivity (Mus musculus [28]): 4.64%; Radioactivity (Homo sapiens [36]): 99.88%; Radioactivity (Mus musculus [29]): 0.42%; Radioactivity (Mus musculus [30]): 0.33%; Radioactivity (Mus musculus [31]): 0.22%; Radioactivity (Mus musculus [32]): 0.73%
